Measured values reported in ChEMBL document CHEMBL4261489, “Quantitative measurement of intracellular HDAC1/2 drug occupancy using a trans-cyclooctene largazole thiol probe” (Medchemcomm, 2017).
Active and inactive are the calls of the source. The rule behind the calls is not given here.

What was measured:
Histone deacetylase 2 [1] = target: T1, Histone deacetylase 2 (Homo sapiens, UniProt Q92769); assay: Inhibition of C-terminal FLAG or His-tagged full length recombinant human HDAC2 expressed in baculovirus infected Sf9 insect cells using HDAC substrate 3 after 30 mins by fluorescence assay
In short: (§1)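 Fluorogenic deacetylation was run at 37 °C for 30 min in HEPES pH 7.5 buffer with NaCl, KCl, Tween 20, TCEP and BSA. Enzyme and substrate were: HDAC1 10 ng, HDAC2 5 ng or HDAC3 2 ng with 10 µM substrate 3; HDAC8 10 ng with 2 µM class 2a substrate 1. Compound ran at 0.001–10000 nM. Developer was added for 20 min at RT and fluorescence read at Ex360/Em460.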

Histone deacetylase 2 [2] = target: T1, Histone deacetylase 2; assay: Binding affinity to HDAC2 in human CD34positive cell-derived erythroid progenitor cells up to 3 uM by tetrazine-PEG4-biotin-based SDS-PAGE/immunoblot analysis
Histone deacetylase 1 [3] = target: T2, Histone deacetylase 1 (Homo sapiens, UniProt Q13547); assay: Inhibition of C-terminal FLAG/His-tagged full length recombinant human HDAC1 expressed in baculovirus infected Sf9 insect cells using HDAC substrate 3 after 30 mins by fluorescence assay; in short: as §1
[4] = target: Histone deacetylase 3/Nuclear receptor corepressor 2 (HDAC3/NCoR2) (Homo sapiens, UniProt O15379); assay: Inhibition of C-terminal His-tagged full length recombinant human HDAC3/N-terminal GST-tagged NCOR2 (395 to 489 residues) expressed in baculovirus infected Sf9 insect cells using HDAC substrate 3 after 30 mins by fluorescence assay; in short: as §1
Histone deacetylase 1 [5] = target: T2, Histone deacetylase 1; assay: Binding affinity to HDAC1 in human CD34positive cell-derived erythroid progenitor cells up to 3 uM by tetrazine-PEG4-biotin-based SDS-PAGE/immunoblot analysis
Histone deacetylase 8 = target: T3, Histone deacetylase 8 (Homo sapiens, UniProt Q9BY41); assay: Inhibition of C-terminal His-tagged full length recombinant human HDAC8 expressed in baculovirus infected Sf9 insect cells using HDAC class 2a substrate 1 after 30 mins by fluorescence assay; in short: as §1
T3 sequence (Q9BY41 whole entry): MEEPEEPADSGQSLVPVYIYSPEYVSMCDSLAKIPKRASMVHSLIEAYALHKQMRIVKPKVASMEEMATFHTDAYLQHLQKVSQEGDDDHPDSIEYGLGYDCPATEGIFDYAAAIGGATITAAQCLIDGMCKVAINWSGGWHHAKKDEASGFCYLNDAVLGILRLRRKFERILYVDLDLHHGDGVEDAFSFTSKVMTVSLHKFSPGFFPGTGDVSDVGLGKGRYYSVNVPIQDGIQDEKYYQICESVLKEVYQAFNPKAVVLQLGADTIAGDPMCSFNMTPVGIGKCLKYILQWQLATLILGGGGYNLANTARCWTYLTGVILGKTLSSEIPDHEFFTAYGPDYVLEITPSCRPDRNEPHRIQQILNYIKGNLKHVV

Histone deacetylase 2 [6] = target: T1, Histone deacetylase 2; assay: Binding affinity to HDAC2 in human CD34positive cell-derived erythroid progenitor cells measured up to 120 mins by tetrazine-PEG4-biotin-based SDS-PAGE/immunoblot analysis
[7] = target: Histone deacetylase 3 (Homo sapiens) (UniProt O15379); assay: Binding affinity to HDAC3 in human CD34positive cell-derived erythroid progenitor cells by tetrazine-PEG4-biotin-based SDS-PAGE/immunoblot analysis
Histone deacetylase 1 [8] = target: T2, Histone deacetylase 1; assay: Competitive binding affinity to HDAC1 in human CD34positive cell-derived erythroid progenitor cells in presence of largazole thiol by tetrazine-PEG4-biotin-based SDS-PAGE/immunoblot analysis
In short: (§2)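 Mobilized peripheral blood CD34+ cells were expanded 7 days with CC100 cytokines, then 4 days in erythroid medium (SCF, IL-3, EPO, dexamethasone, β-estradiol). Cells got DMSO or 1–100 nM inhibitor (37 °C, 2 h or 24 h), then 3 μM TCO largazole thiol for 10 min. Lysates were clicked with 50 μM tetrazine-PEG4-biotin, pulled down on streptavidin and immunoblotted for HDAC1/2. Occupancy versus vehicle gave OC50 by sigmoidal fit.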

Histone deacetylase 1 [9] = target: T2, Histone deacetylase 1; assay: Binding affinity to HDAC1 in human CD34positive cell-derived erythroid progenitor cells measured up to 120 mins by tetrazine-PEG4-biotin-based SDS-PAGE/immunoblot analysis
Histone deacetylase 2 [10] = target: T1, Histone deacetylase 2; assay: Competitive binding affinity to HDAC2 in human CD34positive cell-derived erythroid progenitor cells in presence of largazole thiol by tetrazine-PEG4-biotin-based SDS-PAGE/immunoblot analysis; in short: as §2
[11] = Apparent permeability of the compound; type: ADME; details: not told
Histone deacetylase 2 [12] = target: T1, Histone deacetylase 2

T2 sequence (Q13547 whole entry, the tested form may be a part): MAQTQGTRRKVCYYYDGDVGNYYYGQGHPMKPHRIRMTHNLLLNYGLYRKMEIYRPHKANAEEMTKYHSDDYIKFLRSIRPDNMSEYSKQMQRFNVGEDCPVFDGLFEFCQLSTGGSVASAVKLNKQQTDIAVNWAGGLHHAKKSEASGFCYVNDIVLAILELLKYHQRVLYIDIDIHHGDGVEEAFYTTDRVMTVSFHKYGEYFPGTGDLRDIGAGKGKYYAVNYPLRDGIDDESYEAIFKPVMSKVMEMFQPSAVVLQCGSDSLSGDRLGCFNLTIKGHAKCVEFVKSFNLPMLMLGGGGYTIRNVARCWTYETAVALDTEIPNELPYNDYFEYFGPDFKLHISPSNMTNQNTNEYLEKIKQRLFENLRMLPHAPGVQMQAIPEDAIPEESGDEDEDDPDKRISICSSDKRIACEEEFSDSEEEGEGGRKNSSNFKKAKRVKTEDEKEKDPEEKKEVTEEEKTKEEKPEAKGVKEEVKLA
T1 sequence (Q92769 whole entry): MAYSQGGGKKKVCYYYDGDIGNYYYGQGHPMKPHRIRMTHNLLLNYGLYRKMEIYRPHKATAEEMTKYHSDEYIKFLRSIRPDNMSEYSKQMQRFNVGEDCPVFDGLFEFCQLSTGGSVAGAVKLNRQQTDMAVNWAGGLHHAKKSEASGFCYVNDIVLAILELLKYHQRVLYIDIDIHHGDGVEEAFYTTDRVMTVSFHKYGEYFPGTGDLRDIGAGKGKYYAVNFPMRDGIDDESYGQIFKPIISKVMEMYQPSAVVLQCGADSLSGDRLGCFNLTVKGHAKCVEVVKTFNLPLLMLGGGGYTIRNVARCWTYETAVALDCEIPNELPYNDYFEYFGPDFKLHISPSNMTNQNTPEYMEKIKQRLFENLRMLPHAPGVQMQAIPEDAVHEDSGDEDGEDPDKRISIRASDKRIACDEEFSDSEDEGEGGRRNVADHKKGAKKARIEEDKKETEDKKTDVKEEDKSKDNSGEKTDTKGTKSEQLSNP
Chain of Histone deacetylase 3/Nuclear receptor corepressor 2 (HDAC3/NCoR2) (O15379 whole entry, the tested form may be a part): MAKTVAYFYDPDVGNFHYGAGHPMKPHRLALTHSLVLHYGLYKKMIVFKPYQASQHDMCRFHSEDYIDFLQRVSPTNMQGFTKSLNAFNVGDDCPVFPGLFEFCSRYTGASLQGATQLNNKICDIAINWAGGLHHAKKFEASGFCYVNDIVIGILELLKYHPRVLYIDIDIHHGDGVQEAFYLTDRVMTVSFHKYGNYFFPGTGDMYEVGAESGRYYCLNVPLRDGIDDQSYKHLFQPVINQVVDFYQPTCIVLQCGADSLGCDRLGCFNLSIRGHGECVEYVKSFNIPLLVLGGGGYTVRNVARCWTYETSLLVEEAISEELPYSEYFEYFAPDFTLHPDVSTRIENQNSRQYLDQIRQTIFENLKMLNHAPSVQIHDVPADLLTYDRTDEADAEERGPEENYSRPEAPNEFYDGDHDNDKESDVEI
Chain of Histone deacetylase 3/Nuclear receptor corepressor 2 (HDAC3/NCoR2) (Q9Y618 whole entry, further chain, the tested form may be a part): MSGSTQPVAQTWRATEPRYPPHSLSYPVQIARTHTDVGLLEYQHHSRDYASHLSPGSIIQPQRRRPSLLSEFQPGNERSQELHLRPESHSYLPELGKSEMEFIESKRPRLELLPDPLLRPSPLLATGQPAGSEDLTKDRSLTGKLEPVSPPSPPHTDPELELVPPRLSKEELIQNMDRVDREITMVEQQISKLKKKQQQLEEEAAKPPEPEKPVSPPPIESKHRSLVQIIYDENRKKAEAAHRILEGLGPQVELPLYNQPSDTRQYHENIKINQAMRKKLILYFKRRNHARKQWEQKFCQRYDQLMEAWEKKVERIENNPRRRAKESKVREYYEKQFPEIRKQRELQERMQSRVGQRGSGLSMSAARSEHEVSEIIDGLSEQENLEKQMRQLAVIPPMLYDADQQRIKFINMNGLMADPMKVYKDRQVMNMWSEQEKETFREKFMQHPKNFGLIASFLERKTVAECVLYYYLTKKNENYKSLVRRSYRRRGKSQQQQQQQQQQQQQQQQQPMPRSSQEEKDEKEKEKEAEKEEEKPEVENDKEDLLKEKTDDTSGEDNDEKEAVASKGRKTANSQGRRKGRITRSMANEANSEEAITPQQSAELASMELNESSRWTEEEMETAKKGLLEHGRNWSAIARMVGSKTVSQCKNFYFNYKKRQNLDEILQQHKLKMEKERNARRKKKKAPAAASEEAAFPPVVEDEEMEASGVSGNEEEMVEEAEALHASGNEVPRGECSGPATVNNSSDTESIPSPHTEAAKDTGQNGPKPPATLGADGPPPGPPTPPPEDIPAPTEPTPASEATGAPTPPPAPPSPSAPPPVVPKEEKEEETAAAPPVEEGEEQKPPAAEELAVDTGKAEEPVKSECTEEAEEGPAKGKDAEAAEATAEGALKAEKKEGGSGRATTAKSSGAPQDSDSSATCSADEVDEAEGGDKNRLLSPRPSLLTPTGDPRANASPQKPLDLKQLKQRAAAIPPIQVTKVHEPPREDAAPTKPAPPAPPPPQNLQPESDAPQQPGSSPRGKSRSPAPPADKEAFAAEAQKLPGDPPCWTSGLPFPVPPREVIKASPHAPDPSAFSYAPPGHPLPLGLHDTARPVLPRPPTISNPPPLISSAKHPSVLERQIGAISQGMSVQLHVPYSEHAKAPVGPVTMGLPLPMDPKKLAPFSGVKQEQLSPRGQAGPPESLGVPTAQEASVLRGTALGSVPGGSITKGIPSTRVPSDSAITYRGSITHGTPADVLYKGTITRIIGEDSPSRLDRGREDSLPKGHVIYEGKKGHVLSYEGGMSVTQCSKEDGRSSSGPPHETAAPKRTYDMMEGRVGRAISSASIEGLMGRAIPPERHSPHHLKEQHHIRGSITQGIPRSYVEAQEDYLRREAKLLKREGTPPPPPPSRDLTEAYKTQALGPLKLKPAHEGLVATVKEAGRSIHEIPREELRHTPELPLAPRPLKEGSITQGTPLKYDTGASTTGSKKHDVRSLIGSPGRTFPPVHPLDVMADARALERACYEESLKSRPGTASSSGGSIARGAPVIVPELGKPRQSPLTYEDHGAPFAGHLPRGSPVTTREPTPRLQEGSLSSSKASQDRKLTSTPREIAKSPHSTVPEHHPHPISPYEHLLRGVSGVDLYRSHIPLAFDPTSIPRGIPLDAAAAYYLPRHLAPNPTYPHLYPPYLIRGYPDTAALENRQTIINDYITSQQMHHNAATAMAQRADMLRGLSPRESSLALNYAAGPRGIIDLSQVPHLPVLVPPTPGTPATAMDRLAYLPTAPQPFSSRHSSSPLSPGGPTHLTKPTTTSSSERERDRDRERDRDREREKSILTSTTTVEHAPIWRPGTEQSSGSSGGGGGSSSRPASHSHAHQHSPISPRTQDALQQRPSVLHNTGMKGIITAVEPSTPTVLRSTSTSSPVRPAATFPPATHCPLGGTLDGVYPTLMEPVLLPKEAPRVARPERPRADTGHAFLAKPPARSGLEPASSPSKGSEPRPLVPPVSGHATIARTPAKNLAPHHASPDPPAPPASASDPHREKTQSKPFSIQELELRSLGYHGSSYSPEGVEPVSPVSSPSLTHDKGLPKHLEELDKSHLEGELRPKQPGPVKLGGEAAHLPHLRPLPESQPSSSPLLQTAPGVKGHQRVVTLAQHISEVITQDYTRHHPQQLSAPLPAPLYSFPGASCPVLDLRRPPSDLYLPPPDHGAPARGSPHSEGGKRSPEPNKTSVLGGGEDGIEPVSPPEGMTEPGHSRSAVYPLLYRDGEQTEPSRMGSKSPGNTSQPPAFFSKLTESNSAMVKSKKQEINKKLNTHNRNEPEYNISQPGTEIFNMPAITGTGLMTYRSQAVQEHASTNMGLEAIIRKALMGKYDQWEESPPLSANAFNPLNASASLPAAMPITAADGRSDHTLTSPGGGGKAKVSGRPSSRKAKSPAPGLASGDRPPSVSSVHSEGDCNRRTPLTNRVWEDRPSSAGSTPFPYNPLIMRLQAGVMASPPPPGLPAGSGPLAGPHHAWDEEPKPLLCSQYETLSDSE
Chain of Histone deacetylase 3 (Homo sapiens) (O15379 whole entry): as the sequence (O15379 whole entry, the tested form may be a part) above

| IC50 (Histone deacetylase 2 [1]) | Activity (Histone deacetylase 2 [2]) | IC50 (Histone deacetylase 1 [3]) | IC50 [4] | Activity (Histone deacetylase 1 [5]) | IC50 (Histone deacetylase 8) | Activity (Histone deacetylase 2 [6]) | Activity [7] | Activity (Histone deacetylase 1 [8]) | Activity (Histone deacetylase 1 [9]) | Activity (Histone deacetylase 2 [10]) | Papp [11] | Occ50 (Histone deacetylase 2 [12]) | Compound |
| --- | --- | --- | --- | --- | --- | --- | --- | --- | --- | --- | --- | --- | --- |
| 6.6 nM | Active | 1.9 nM | 1.1 nM | Active | 1110 nM | Active | inactive | Active | Active | Active | 3.23 ×10⁻⁶ cm/s |  | C[C@@]12CSC(=N1)c1csc(n1)CNC(=O)C[C@@H](/C=C/CCS)OC(=O)[C@H](CCCCNC(=O)O[C@@H]1CC/C=C/CCC1)NC2=O |
|  |  |  |  |  |  |  |  |  |  |  |  | 3 nM | O=C(/C=C/c1ccc(CN(CCO)CCc2c[nH]c3ccccc23)cc1)NO |
